# Species on record: Homo sapiens
# Experiment: Selectivity ratio of Ki for human adenosine A2A receptor to Ki for human adenosine A3 receptor
row,Ratio Ki,SMILES
1,8,Cc1sc2nc(-c3sc(NC(=O)c4ccco4)nc3-c3ccccc3)nc(N)c2c1C

# Species on record: Homo sapiens
# Experiment: Selectivity ratio of Ki for human adenosine A1 receptor to Ki for human adenosine A2A receptor
row,Ratio Ki,SMILES
1,3,CN(C)c1nc(N)nc(-c2sc(NC(=O)c3ccco3)nc2-c2ccccc2)n1
2,5.7,COc1ccc(C(=O)Nc2nc(-c3ccccc3)c(C(=O)c3ccccn3)s2)cc1
3,5,O=C(Nc1nc(-c2ccccc2)c(C(=O)c2ccccn2)s1)c1ccco1

# Target: Adenosine receptor A2a (Homo sapiens, UniProt P29274)
# Sequence (P29274 whole entry): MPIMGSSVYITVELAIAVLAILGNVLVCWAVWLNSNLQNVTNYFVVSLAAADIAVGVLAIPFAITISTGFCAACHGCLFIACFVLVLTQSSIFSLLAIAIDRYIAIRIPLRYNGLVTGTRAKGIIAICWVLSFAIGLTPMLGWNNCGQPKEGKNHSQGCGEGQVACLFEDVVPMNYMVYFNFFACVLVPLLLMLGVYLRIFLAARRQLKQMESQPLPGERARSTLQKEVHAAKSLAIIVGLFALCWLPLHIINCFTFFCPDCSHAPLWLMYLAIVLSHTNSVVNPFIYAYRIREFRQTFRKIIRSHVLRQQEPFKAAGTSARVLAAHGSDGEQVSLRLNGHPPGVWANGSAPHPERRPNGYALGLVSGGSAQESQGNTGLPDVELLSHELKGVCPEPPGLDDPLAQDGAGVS
# Experiment: Displacement of [3H]NECA from human adenosine A2A receptor expressed in CHO cells
# Format: cell-based
# How it was run: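 Membranes prepared from stably transfected CHO cells expressing human A2A receptor by two-step centrifugation (1000 × g, then 100,000 × g), frozen and kept at -80 °C. Competition against 30 nM [3H]NECA, with 100 µM R-PIA for non-specific binding. Ki obtained by competition-curve fitting.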
row,Ki [µM],SMILES
1,14.4,Nc1nc(-c2sc(NC(=O)c3ccco3)nc2-c2ccccc2)nc2sc3c(c12)CCCC3
2,8.78,O=C(Nc1nc(-c2ccccc2)c(-c2nc3ccccc3c(=O)[nH]2)s1)c1ccco1
3,0.562,Cc1ccc(C(=O)Nc2nc(-c3ccccc3)c(-c3nc(N)nc(N(C)C)n3)s2)cc1
4,> 100,Cc1sc2nc(-c3sc(NC(=O)c4ccco4)nc3-c3ccccc3)[nH]c(=O)c2c1C
5,5.95,Cc1sc2nc(-c3sc(NC(=O)c4ccco4)nc3-c3ccccc3)nc(N)c2c1C
6,0.179,CN(C)c1nc(N)nc(-c2sc(NC(=O)c3ccco3)nc2-c2ccccc2)n1
7,0.128,COc1ccc(C(=O)Nc2nc(-c3ccccc3)c(C(=O)c3ccccn3)s2)cc1
8,0.00665,O=C(Nc1nc(-c2ccccc2)c(-c2ccncc2)s1)c1ccco1
9,0.0747,O=C(Nc1nc(-c2ccccc2)c(C(=O)c2ccccn2)s1)c1ccco1
10,4.87,Cc1sc2nc(-c3sc(NC(=O)c4ccccc4)nc3-c3ccccc3)nc(N)c2c1C

# Target: T1, Adenosine receptors; A1 & A3 (Homo sapiens) (UniProt P30542+P0DMS8)
# Experiment: Selectivity ratio of Ki for human adenosine A3 receptor to Ki for human adenosine A1 receptor
row,Ratio Ki,SMILES
1,16,O=C(Nc1nc(-c2ccccc2)c(-c2ccncc2)s1)c1ccco1

# Target: T2, Adenosine receptor A3 (Homo sapiens, UniProt P0DMS8)
# T2 sequence (P0DMS8 whole entry): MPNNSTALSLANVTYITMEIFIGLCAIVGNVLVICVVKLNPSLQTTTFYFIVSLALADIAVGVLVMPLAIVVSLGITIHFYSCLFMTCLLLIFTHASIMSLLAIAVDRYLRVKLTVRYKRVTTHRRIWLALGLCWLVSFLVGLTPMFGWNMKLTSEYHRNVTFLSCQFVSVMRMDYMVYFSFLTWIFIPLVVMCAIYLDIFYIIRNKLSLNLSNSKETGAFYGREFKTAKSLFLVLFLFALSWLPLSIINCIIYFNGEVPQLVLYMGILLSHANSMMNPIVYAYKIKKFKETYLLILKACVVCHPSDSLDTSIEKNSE
# Experiment: Displacement of [3H]HEMADO from human adenosine A3 receptor expressed in CHO cells
# Format: cell-based
# How it was run: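 Human A3 receptor binding in membranes from stably transfected CHO cells (low-speed then 100,000 × g pellet, stored at -80 °C). Radioligand was the agonist [3H]HEMADO at 1 nM; non-specific binding measured with 100 µM R-PIA. Ki values derived from competition experiments.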
row,Ki [µM],SMILES
1,36.6,Nc1nc(-c2sc(NC(=O)c3ccco3)nc2-c2ccccc2)nc2sc3c(c12)CCCC3
2,3.93,O=C(Nc1nc(-c2ccccc2)c(-c2nc3ccccc3c(=O)[nH]2)s1)c1ccco1
3,0.816,Cc1ccc(C(=O)Nc2nc(-c3ccccc3)c(-c3nc(N)nc(N(C)C)n3)s2)cc1
4,> 10,Cc1sc2nc(-c3sc(NC(=O)c4ccco4)nc3-c3ccccc3)[nH]c(=O)c2c1C
5,0.746,Cc1sc2nc(-c3sc(NC(=O)c4ccco4)nc3-c3ccccc3)nc(N)c2c1C
6,0.918,CN(C)c1nc(N)nc(-c2sc(NC(=O)c3ccco3)nc2-c2ccccc2)n1
7,0.201,COc1ccc(C(=O)Nc2nc(-c3ccccc3)c(C(=O)c3ccccn3)s2)cc1
8,0.00936,O=C(Nc1nc(-c2ccccc2)c(-c2ccncc2)s1)c1ccco1
9,0.951,O=C(Nc1nc(-c2ccccc2)c(C(=O)c2ccccn2)s1)c1ccco1
10,0.676,Cc1sc2nc(-c3sc(NC(=O)c4ccccc4)nc3-c3ccccc3)nc(N)c2c1C

# System: adenosine A3/A2A receptor ratio (Homo sapiens)
# Experiment: Selectivity ratio of Ki for human adenosine A2A receptor to Ki for human adenosine A3 receptor
row,Ratio Ki,SMILES
1,5,CN(C)c1nc(N)nc(-c2sc(NC(=O)c3ccco3)nc2-c2ccccc2)n1

# Target: T3, Adenosine receptor A2b (Homo sapiens, UniProt P29275)
# T3 sequence (P29275 whole entry): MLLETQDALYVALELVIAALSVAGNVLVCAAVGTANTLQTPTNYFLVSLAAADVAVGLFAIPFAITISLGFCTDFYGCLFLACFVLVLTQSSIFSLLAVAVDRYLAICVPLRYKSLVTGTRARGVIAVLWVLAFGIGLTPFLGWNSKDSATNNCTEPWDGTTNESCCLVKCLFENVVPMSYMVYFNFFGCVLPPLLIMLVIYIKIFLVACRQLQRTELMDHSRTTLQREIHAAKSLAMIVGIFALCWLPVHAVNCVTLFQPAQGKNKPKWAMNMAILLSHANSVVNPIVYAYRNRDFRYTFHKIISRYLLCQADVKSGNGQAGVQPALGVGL
# Experiment: Antagonist activity at human adenosine A2B receptor expressed in CHO cells assessed as inhibition of NECA-stimulated adenylyl cyclase activity
# Format: functional, cell-based
# How it was run: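 Affinity at human A2B receptor taken from inhibition of NECA-stimulated adenylyl cyclase activity. Membranes from stably transfected CHO cells were obtained by a single high-speed spin of the homogenate, resuspended in 50 mM Tris/HCl pH 7.4 and used at once.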
row,Ki [µM],SMILES
1,> 10,Nc1nc(-c2sc(NC(=O)c3ccco3)nc2-c2ccccc2)nc2sc3c(c12)CCCC3
2,> 10,O=C(Nc1nc(-c2ccccc2)c(-c2nc3ccccc3c(=O)[nH]2)s1)c1ccco1
3,> 30,Cc1ccc(C(=O)Nc2nc(-c3ccccc3)c(-c3nc(N)nc(N(C)C)n3)s2)cc1
4,> 10,Cc1sc2nc(-c3sc(NC(=O)c4ccco4)nc3-c3ccccc3)[nH]c(=O)c2c1C
5,> 10,Cc1sc2nc(-c3sc(NC(=O)c4ccco4)nc3-c3ccccc3)nc(N)c2c1C
6,8,CN(C)c1nc(N)nc(-c2sc(NC(=O)c3ccco3)nc2-c2ccccc2)n1
7,> 10,COc1ccc(C(=O)Nc2nc(-c3ccccc3)c(C(=O)c3ccccn3)s2)cc1
8,0.00278,O=C(Nc1nc(-c2ccccc2)c(-c2ccncc2)s1)c1ccco1
9,9.11,O=C(Nc1nc(-c2ccccc2)c(C(=O)c2ccccn2)s1)c1ccco1
10,> 10,Cc1sc2nc(-c3sc(NC(=O)c4ccccc4)nc3-c3ccccc3)nc(N)c2c1C

# Target: T4, Adenosine receptor A1 (Homo sapiens, UniProt P30542)
# T4 sequence (P30542 whole entry): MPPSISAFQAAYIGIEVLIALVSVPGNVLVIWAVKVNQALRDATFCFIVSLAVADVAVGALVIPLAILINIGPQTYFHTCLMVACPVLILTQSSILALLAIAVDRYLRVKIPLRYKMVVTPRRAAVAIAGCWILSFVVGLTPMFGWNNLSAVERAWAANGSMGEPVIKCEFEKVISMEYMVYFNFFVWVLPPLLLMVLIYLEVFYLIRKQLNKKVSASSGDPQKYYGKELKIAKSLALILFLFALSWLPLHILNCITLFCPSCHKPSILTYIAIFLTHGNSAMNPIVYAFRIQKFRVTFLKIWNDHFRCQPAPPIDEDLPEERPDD
# Experiment: Displacement of [3H]CCPA from human adenosine A1 receptor expressed in CHO cells
# Format: cell-based
# How it was run: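 Agonist radioligand competition on membranes from CHO cells stably transfected with human A1 receptor (1000 × g spin to clear debris, crude membranes pelleted at 100,000 × g, stored at -80 °C). Tracer 1 nM [3H]CCPA; non-specific binding defined with 1 mM theophylline. Ki computed from competition curves.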
row,Ki [µM],SMILES
1,> 10,Nc1nc(-c2sc(NC(=O)c3ccco3)nc2-c2ccccc2)nc2sc3c(c12)CCCC3
2,> 10,O=C(Nc1nc(-c2ccccc2)c(-c2nc3ccccc3c(=O)[nH]2)s1)c1ccco1
3,3.63,Cc1ccc(C(=O)Nc2nc(-c3ccccc3)c(-c3nc(N)nc(N(C)C)n3)s2)cc1
4,> 10,Cc1sc2nc(-c3sc(NC(=O)c4ccco4)nc3-c3ccccc3)[nH]c(=O)c2c1C
5,12,Cc1sc2nc(-c3sc(NC(=O)c4ccco4)nc3-c3ccccc3)nc(N)c2c1C
6,0.536,CN(C)c1nc(N)nc(-c2sc(NC(=O)c3ccco3)nc2-c2ccccc2)n1
7,0.688,COc1ccc(C(=O)Nc2nc(-c3ccccc3)c(C(=O)c3ccccn3)s2)cc1
8,0.00058,O=C(Nc1nc(-c2ccccc2)c(-c2ccncc2)s1)c1ccco1
9,0.406,O=C(Nc1nc(-c2ccccc2)c(C(=O)c2ccccn2)s1)c1ccco1
10,7.24,Cc1sc2nc(-c3sc(NC(=O)c4ccccc4)nc3-c3ccccc3)nc(N)c2c1C

# Species on record: Homo sapiens
# Experiment: Selectivity ratio of Ki for human adenosine A3 receptor to Ki for human adenosine A2A receptor
row,Ratio Ki,SMILES
1,1.6,COc1ccc(C(=O)Nc2nc(-c3ccccc3)c(C(=O)c3ccccn3)s2)cc1
2,13,O=C(Nc1nc(-c2ccccc2)c(C(=O)c2ccccn2)s1)c1ccco1

# Species on record: Homo sapiens
# Experiment: Selectivity ratio of Ki for human adenosine A2B receptor to Ki for human adenosine A3 receptor
row,Ratio Ki,SMILES
1,> 13,Cc1sc2nc(-c3sc(NC(=O)c4ccco4)nc3-c3ccccc3)nc(N)c2c1C

# Target: T1, Adenosine receptors; A1 & A3 (Homo sapiens)
# Experiment: Selectivity ratio of Ki for human adenosine A1 receptor to Ki for human adenosine A3 receptor
row,Ratio Ki,SMILES
1,16,Cc1sc2nc(-c3sc(NC(=O)c4ccco4)nc3-c3ccccc3)nc(N)c2c1C

# Species on record: Homo sapiens
# Experiment: Selectivity ratio of Ki for human adenosine A2A receptor to Ki for human adenosine A1 receptor
row,Ratio Ki,SMILES
1,11,O=C(Nc1nc(-c2ccccc2)c(-c2ccncc2)s1)c1ccco1
